Assays:
[1] = biological target: Human immunodeficiency virus type 1 reverse transcriptase (Human immunodeficiency virus 1) (UniProt Q72547); test: Inhibition of HIV-1 (wild type) reverse transcriptase at 10 uMol.; conditions: 10 uM
Procedure, shortened: (§1)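 Purified heterodimer RT (0.015 mg/mL) incubated with or without inhibitor (10 μM) in 25 mM Tris pH 8.0, 75 mM KCl, 8 mM MgCl₂, 2 mM DTT, 0.1 mg/mL BSA, CHAPS, 0.1 units poly(rC)-oligo(dG), 0.01 mM dGTP plus [α-³⁵S]-dGTP; 30 min, 37 °C. Nucleotide incorporation expressed relative to no-inhibitor control.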

CEM-SS = test: In vitro 50% cellular protection of CEM-SS cells from HIV-1 induced cytopathicity.; assay type: functional, cell-based; conditions: Homo sapiens
[2] = biological target: Human immunodeficiency virus type 1 reverse transcriptase (Human immunodeficiency virus 1, UniProt Q72547); test: The quantity of compound required to reduce WT Reverse transcriptase activity by 50%
Procedure, shortened: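 RNA-dependent DNA polymerase activity of purified heterodimer RT (0.015 mg/mL) at various inhibitor concentrations; 25 mM Tris pH 8.0, 75 mM KCl, 8 mM MgCl₂, 2 mM DTT, 0.1 mg/mL BSA, CHAPS, poly(rC)-oligo(dG) template-primer, 0.01 mM dGTP with [α-³⁵S]-dGTP tracer; 30 min at 37 °C; radiolabel incorporation read.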

[3] = biological target: Human immunodeficiency virus type 1 reverse transcriptase (Human immunodeficiency virus 1) (UniProt Q72547); test: Compound is evaluated for the percent inhibition of HIV-1 WT Reverse transcriptase at 10 uM drug concentration; procedure, shortened: as §1
[4] = biological target: Human immunodeficiency virus type 1 reverse transcriptase (Human immunodeficiency virus 1) (UniProt Q72547); test: Compound is evaluated for the percentage of inhibition of HIV-1 WT Reverse transcriptase at 10 uM drug concentration
Procedure, shortened: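 Purified heterodimer HIV-1 WT RT (0.015 mg/mL), RNA-dependent DNA polymerase assay; poly(rC)-oligo(dG) template-primer (0.1 units), 0.01 mM dGTP plus [α-³⁵S]-dGTP, in 25 mM Tris pH 8.0, 75 mM KCl, 8 mM MgCl₂, 2 mM DTT, 0.1 mg/mL BSA, CHAPS; 30 min, 37 °C. Nucleotide incorporation relative to no-inhibitor control gives % inhibition.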

Row | SMILES | inhibition [1] [%] | EC50 (CEM-SS) [nM] | also measured
1 | Cc1cccc2c1nc(-c1cccnc1)n2Cc1c(F)cccc1F | 35 | 31600 | 
2 | Cc1cccc2c1nc(-c1ccc(C#N)cc1)n2Cc1c(F)cccc1F | 26 |  | 
3 | Fc1cccc(F)c1Cn1c(-c2c(F)cccc2F)nc2ccccc21 | 93 | 1700 | IC50 [2]: 110 nM
4 | Cc1cccc2c1nc(-c1c(F)cccc1F)n2Cc1c(F)cccc1F | 92 | 440 | IC50 [2]: 200 nM
5 | Cc1cccc2c1nc(-c1c(F)cccc1F)n2Cc1c(F)c(F)c(F)c(F)c1F | 36 |  | 
6 | Cc1cccc2c1nc(-c1c(F)cccc1F)n2Cc1ccccc1 | 87 | 750 | IC50 [2]: 1600 nM
7 | Cc1cccc2c1nc(-c1c(F)cccc1F)n2Cc1cccnc1 | 43 |  | 
8 | Cc1cccc2c1nc(-c1c(F)cccc1F)n2S(=O)(=O)c1ccccc1 | 39 |  | 
9 | Fc1cccc(F)c1COCc1nc2ccccc2n1Cc1c(F)cccc1F | 7 |  | 
10 | Cc1cccc2c1nc(-c1cccc3ccccc13)n2Cc1c(F)cccc1F | 2 |  | 
11 | Cc1cccc2c1nc(C(C)C)n2Cc1c(F)cccc1F | 53 |  | 
12 | Cc1cccc2c1nc(C=O)n2Cc1c(F)cccc1F | 59 |  | 
13 | Fc1cccc(F)c1Cn1c(-c2ccccc2)nc2ccccc21 |  | 6060 | inhibition [3]: 77%; IC50 [2]: 16000 nM
14 | Fc1cccc(F)c1C1SCc2nc3ccccc3n21 (centres undefined) [THIAZOLOBENZIMIDAZOLE] |  | 520 | inhibition [4]: 84%; IC50 [2]: 500 nM
15 | Cc1cccc2c1nc(-c1ccncc1)n2Cc1c(F)cccc1F | 70 | 3500 | 
16 | O=C(c1c(F)cccc1F)n1c(-c2c(F)cccc2F)nc2ccccc21 | 8 |  | 
17 | Fc1cccc(F)c1-c1nc2ccccc2n1Cc1ccccc1 | 71 | > 32000 | IC50 [2]: 18600 nM
18 | Cc1nc2ccccc2n1Cc1c(F)cccc1F | 22 |  | 
19 | Cc1cccc2c1ncn2Cc1c(F)cccc1F | 40 |  | 
20 | O=S(=O)(c1ccccc1)n1c(-c2c(F)cccc2F)nc2ccccc21 | 52 |  | 
21 | Cc1cccc2c1nc(-c1c(F)cccc1F)n2Cc1c(Cl)cccc1Cl | 58 | 3160 | 
22 | Cc1cccc2c1nc(CO)n2Cc1c(F)cccc1F | 12 |  | 
23 | Cc1cccc2c1nc(-c1ccc3ccccc3c1)n2Cc1c(F)cccc1F | 8 |  | 
24 | Cc1ccccc1-c1nc2ccccc2n1Cc1c(F)cccc1F | 71 |  | 
